Nine compounds from PMC8434889 (Bioorganic Chemistry, 2021) can be followed below.

One data set in a line: Splenocytes cytotoxicity. The settings on record: female, BALB/c, mouse, murine splenocytes. Format: cell-based. The gist of the method: (§1)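 MTT assay after 48 h culture in triplicate with or without test compound. Cells: 8 × 10^5 BALB/c splenocytes or 1 × 10^5 RAW264.7 cells. MTT reagent (5 mg/mL) added 4 h before end of culture; formazan dissolved in DMSO; absorbance at 570 nm. CC50 from log(inhibitor)–normalized response nonlinear fit.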

Data set [1] concerns IL-1β. The experiment in a line: LPS-induced cytokine production in RAW264.7 cell, IL-1β. Format: cell-based. The note with it: Mus musculus, RAW264.7, 48 h, read-out: IL-1β IC50. The gist of the method:
(§2)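 Murine RAW264.7 macrophages grown in DMEM with 10% FBS, 2 mM L-glutamine and penicillin/streptomycin at 37 °C, 5% CO2. Cells at 1 × 10^5 in triplicate with or without test compound, then LPS 10 μg/mL for 48 h. Supernatant IL-1β, IL-6 and TNF-α by ELISA. IC50 from log(inhibitor)–normalized response nonlinear fit.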

A further data set has as its system TNF-α. The experiment in a line: LPS-induced cytokine production in RAW264.7 cell, TNF-α. The note with it: Mus musculus, RAW264.7, 48 h, read-out: TNF-α IC50. It is filed as cell-based. The gist of the method: as §2
Data set [2] has as its system IL-1β. The experiment in a line: LPS-induced cytokine production in splenocytes, IL-1β. The note with it: Mus musculus, Splenocyte, 48 h, read-out: IC50 IL-1β. It is filed as cell-based.
In data set [3] the test system is IL-6. The experiment in a line: LPS-induced cytokine production in splenocytes, IL-6. Format: cell-based. The note with it: Mus musculus, Splenocyte, 48 h, read-out: IC50 IL-6.
The test system of data set [4] is LPS-induced B cell proliferation of murine splenocytes. The experiment in a line: LPS-induced B-cell proliferation. Format: cell-based, mouse. The settings on record: 48 h; for IC50: Mus musculus, B-cell, read-out: LPS-induced B-cell proliferation IC50. The gist of the method: (§3)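 Splenocytes from 6–8-week-old female BALB/c mice, with erythrocytes lysed in NH4Cl/Tris buffer (pH 7.2), in RPMI 1640 with 10% FBS and penicillin/streptomycin. Cells at 5 × 10^5 in triplicate for 48 h with or without test compound (DMSO stock diluted in medium). Stimulation: ConA 1 μg/mL for T cells or LPS 10 μg/mL for B cells. [3H]thymidine 0.5 μCi/well pulse for 8 h, filter harvest, scintillation counting. IC50 from log(inhibitor)–normalized response nonlinear fit.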

For data set [5], the system named is Con A-induced T cell proliferation of murine splenocytes. The experiment in a line: Con A-induced T-cell proliferation. Format: cell-based, mouse. The settings on record: 48 h; for IC50: Mus musculus, T-cell, read-out: Con A-induced T-cell proliferation IC50. The method, boiled down: as §3
The next data set has as its system IFN-γ. The experiment in a line: Con A-induced cytokine production in splenocytes, IFN-γ. Format: cell-based. The note with it: Mus musculus, Splenocyte, 48 h, read-out: IC50 IFN-γ.
Data set [6] is described as follows: Cytotoxicity in RAW264.7 cell. It is filed as cell-based. The note with it: mouse, RAW264.7 macrophage cells. The method, boiled down: as §1
For data set [7], the system named is IL-6. The experiment in a line: Con A-induced cytokine production in splenocytes, IL-6. The settings on record: Mus musculus, Splenocyte, 48 h, read-out: IC50 IL-6. It is filed as cell-based.
The nature of another data set: in vitro. The settings on record: human.
Another data set relates to IL-17. The experiment in a line: Con A-induced cytokine production in splenocytes, IL-17. Format: cell-based. The note with it: Mus musculus, Splenocyte, 48 h, read-out: IC50 IL-17.
Data set [8] has as its system IL-6. The experiment in a line: LPS-induced cytokine production in RAW264.7 cell, IL-6. Format: cell-based. The note with it: Mus musculus, RAW264.7, 48 h, read-out: IL-6 IC50. The method, boiled down:
as §2

Data set [9] concerns the target SARS-Cov2 spike glycoprotein (Severe acute respiratory syndrome coronavirus 2, UniProt P0DTC2). The experiment in a line: cell-based. It is filed as cell-based, SARS-CoV-2.
The next data set deals with Huh7 cell. The note with it: read-out: Huh7 cell CC50; MTT, 2 days.

A value given as a limit tells only on which side of the number the result lay.

For the compound `CCN(CC)CCCC(C)Nc1ccnc2cc(Cl)ccc12` (centres unmarked) [Compound 1, chloroquine, reference compound], the CC50 at 48 h in “Splenocytes cytotoxicity” came to 25.5 ± 2.47 µM; in [6], 21.9 ± 3.59 µM. Also, the IC50 with IL-1β [1] was 2.72 ± 0.75 µM; with TNF-α it was 35 ± 18.7 µM; in the data set with IL-1β [2], 0.48 ± 0.34 µM; in the data set with IL-6 [3], 0.81 ± 0.78 µM; in data set [4], 14.6 ± 0.56 µM; in data set [5], 15.27 ± 0.13 µM. For the same compound, the IC50 in the data set with IFN-γ was found to be 0.65 ± 0.31 µM; with IL-6 [7], 7.2 ± 1.49 µM; in the data set on IL-17, 0.65 ± 0.28 µM; with IL-6 [8], 14.6 ± 1.27 µM. The compound also displayed a CC50 in “in vitro” of 26.4 µM.

In the case of `CCN(CCO)CCCC(C)Nc1ccnc2cc(Cl)ccc12` (centres unmarked) [Compound 2, hydroxychloroquine, reference compound], the CC50 at 48 h was found to be 26.8 ± 2.81 µM in “Splenocytes cytotoxicity” and 25.3 ± 4.38 µM in [6]. Further, the IC50 with IL-1β [1] was 3.51 ± 0.15 µM; with TNF-α, 10 ± 2.97 µM; with IL-1β [2], 1.49 ± 0.32 µM; in the data set on IL-6 [3], 0.86 ± 0.57 µM; in [4], 14.2 ± 0.21 µM; in data set [5], 18.2 ± 1.45 µM. For the same compound, the IC50 in the data set on IFN-γ amounted to 0.44 ± 0.01 µM; in the data set with IL-6 [7], 5.78 ± 2.39 µM; in the data set with IL-17, 0.62 ± 0.23 µM; in the data set on IL-6 [8], 16.5 ± 0.55 µM. Also, the “2019nCoV-S-HIV EC50” value in data set [9] is listed as “ineffective”. The same compound came in with an EC50 in data set [9] of over 80 µM. In “in vitro”, the CC50 is over 80 µM.

Regarding `CCN(CCCC(C)Nc1ccnc2cc(Cl)ccc12)CCNC1CNC1` (centres unmarked) [Compound 5, N^1-(2-(Azetidin-3-ylamino)ethyl)-N^4-(7-chloroquinolin-4-yl)-N^1-ethylpentane-1,4-diamine], the CC50 at 48 h in the data set “Splenocytes cytotoxicity” is over 250 µM. The IC50 in data set [4] and in data set [5] was over 250 µM throughout. For the same compound, in data set [4] (murine splenocytes, LPS 10 μg/mL), the “LPS-induced B-cell proliferation IC50” value is reported as “lost activity completely”. This compound also showed a concentration for a half-maximal effect (EC50) in data set [9] of over 80 µM. Also, the “Con A-induced T-cell proliferation IC50” value in data set [5] (murine splenocytes, Con A 1 μg/mL) is given as “lost activity completely”. The compound also yielded a CC50 in “in vitro” of over 80 µM.

Compound `CCN(CCCC(C)Nc1ccnc2cc(Cl)ccc12)CCNC12CC(N)(C1)C2` (centres unmarked) [Compound 6, N^1-(2-((4-((7-Chloroquinolin-4-yl)amino)pentyl)(ethyl)amino)ethyl)bicyclo[1.1.1]pentane-1,3-diamine] had a CC50 at 48 h in the data set “Splenocytes cytotoxicity” of 32.4 ± 6.22 µM. The IC50 came out at 15.2 ± 0.46 µM in data set [4] and 16.7 ± 0.34 µM in data set [5]. This compound showed an EC50 in [9] of 40.5 µM. This compound returned a CC50 in the data set “in vitro” of 24.9 µM.

`CCN(CCCC(C)Nc1ccnc2cc(Cl)ccc12)CCNC(=O)C(F)(F)C1CCNCC1` (centres unmarked) [Compound 8, N-(2-((4-((7-Chloroquinolin-4-yl)amino)pentyl)(ethyl)amino)ethyl)-2,2-difluoro-2-(piperidin-4-yl)acetamide]: the CC50 at 48 h in the data set “Splenocytes cytotoxicity” is 71.6 ± 3.47 µM. For the same compound, the IC50 is 28.3 ± 6.13 µM in [4] and 45.4 ± 1.43 µM in data set [5]. Besides, the EC50 in data set [9] turned out to be 31.6 µM. In addition, the CC50 in “in vitro” was determined as 27.3 µM.

On to `CCN(CCCC(C)Nc1ccnc2cc(Cl)ccc12)CCNC(=O)C(F)(F)C1CCN(CC(O)C(F)(F)F)CC1` (centres unmarked) [Compound 9, N-(2-((4-((7-Chloroquinolin-4-yl)amino)pentyl)(ethyl)amino)ethyl)-2,2-difluoro-2-(1-(3,3,3-trifluoro-2-hydroxypropyl)piperidin-4-yl)acetamide], for which the CC50 at 48 h in “Splenocytes cytotoxicity” was determined as 5.71 ± 1.04 µM; in [6], 48.64 ± 0.18 µM. Also, the IC50 in the data set on IL-1β [1] is 0.72 ± 0.17 µM; with TNF-α, 15.9 ± 0.45 µM; in the data set on IL-1β [2], 0.21 ± 0.08 µM; in the data set on IL-6 [3], 0.01 ± 0.01 µM; in data set [4], 1.07 ± 0.23 µM; in data set [5], 2.85 ± 0.49 µM. The IC50 in the data set on IFN-γ is 1.23 ± 0.23 µM; in the data set on IL-6 [7], 0.16 ± 0.08 µM; in the data set on IL-17, 1.04 ± 0.2 µM; in the data set with IL-6 [8], 1.61 ± 0.25 µM. For the same compound, in data set [9], a half-maximal response (EC50) required 32.8 µM. Further, in the data set on Huh7 cell, the CC50 was 16.7 µM.

`CCN(CCCC(C)Nc1ccnc2cc(Cl)ccc12)CCNC(=O)C(F)(F)C1CCN(CCOCCOC)CC1` (centres unmarked) [Compound 10, N-(2-((4-((7-Chloroquinolin-4-yl)amino)pentyl)(ethyl)amino)ethyl)-2,2-difluoro-2-(1-(2-(2-methoxyethoxy)ethyl)piperidin-4-yl)acetamide]: the CC50 at 48 h in “Splenocytes cytotoxicity” was 8.1 ± 0.77 µM; in [6], 125 ± 45.7 µM. Moreover, the IC50 is 1.81 ± 0.83 µM with IL-1β [1]; 24.4 ± 6.05 µM with TNF-α; 0.003 ± 0.002 µM in the data set with IL-1β [2]; 1.48 ± 0.81 µM with IL-6 [3]; 1.42 ± 0.15 µM in data set [4]; 4.27 ± 0.33 µM in [5]. For the same compound, the IC50 amounted to 0.61 ± 0.34 µM in the data set on IFN-γ, 2.7 ± 1.16 µM in the data set on IL-6 [7], 0.25 ± 0.03 µM in the data set with IL-17 and 2.52 ± 0.36 µM with IL-6 [8]. In addition, in [9], the EC50 was 5.53 µM. The CC50 in the data set with Huh7 cell came to 5.75 µM.

Consider `CCN(CCCC(C)Nc1ccnc2cc(Cl)ccc12)CCNC(=O)C(F)(F)C1CCN(C(=O)C2OC(OC)C3OC(C)(C)OC23)CC1` (centres unmarked) [Compound 11, N-(2-((4-((7-Chloroquinolin-4-yl)amino)pentyl)(ethyl)amino)ethyl)-2,2-difluoro-2-(1-(6-methoxy-2,2-dimethyltetrahydrofuro[3,4-d][1,3]dioxole-4-carbonyl)piperidin-4-yl)acetamide], for which the values for the CC50 at 48 h (in “Splenocytes cytotoxicity”; in data set [6]) were 11.24 ± 0.08 µM and 47.71 ± 0.15 µM, respectively. Besides, the IC50 stood at 1.19 ± 0.41 µM in the data set on IL-1β [1]; 4.41 ± 1.66 µM with TNF-α; 0.04 ± 0.03 µM in the data set on IL-1β [2]; 0.17 ± 0.11 µM with IL-6 [3]; 2.99 ± 0.73 µM in data set [4]; 2.49 ± 0.11 µM in [5]. Further, the IC50 worked out at 0.35 ± 0.18 µM in the data set on IFN-γ, 0.45 ± 0.18 µM in the data set with IL-6 [7], 0.17 ± 0.06 µM in the data set on IL-17 and 1.87 ± 0.44 µM in the data set with IL-6 [8]. For the same compound, in data set [9], the EC50 was 25.2 µM. In the data set on Huh7 cell, the CC50 is 16.9 µM.

The compound `CCN(CCCC(C)Nc1ccnc2cc(Cl)ccc12)CCNC(=O)CCOCCOCCOCCOCCOCC(=O)Nc1ccc2c(c1)OC(F)(F)O2` (centres unmarked) [Compound 15, N^18-(2-((4-((7-Chloroquinolin-4-yl)amino)pentyl)(ethyl)amino)ethyl)-N1-(2,2-difluorobenzo[d][1,3]dioxol-5-yl)-3,6,9,12,15-pentaoxaoctadecanediamide] registered a CC50 at 48 h in “Splenocytes cytotoxicity” of 6.07 ± 0.4 µM. The IC50 was 3.84 ± 1.25 µM in the data set with IL-1β [1]; 10.7 ± 3.99 µM in the data set with TNF-α; 3.34 ± 0.62 µM in the data set with IL-1β [2]; 1.51 ± 0.53 µM in the data set on IL-6 [3]; 1.44 ± 0.56 µM in data set [4]; 1.32 ± 0.06 µM in data set [5]. In addition, the IC50 with IFN-γ amounted to 1.67 ± 0.44 µM; with IL-6 [7], 0.47 ± 0.16 µM; in the data set with IL-17 it was 1.76 ± 0.72 µM; with IL-6 [8] it was 9.63 ± 3.75 µM. In [9], the “2019nCoV-S-HIV EC50” value is recorded as “marginal potency”. In data set [9], this compound yielded a concentration giving a half-maximal response (EC50) of 20.4 µM. In the data set “in vitro”, the CC50 came out at 21.7 µM.

By EC50 is commonly meant the concentration that produces a half-maximal response.
